ChEMBL document CHEMBL2311304, “Design, synthesis and in vitro and in vivo antitumor activities of novel bivalent β-carbolines” (Eur J Med Chem, 2013)

Legend:
[1] = test system: A-375; experiment: Cytotoxicity against human malignant melanoma A375 cells assessed as reduction in optical density by MTT assay; type: functional, cell-based
In short: (§1)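 Cells were cultured in RPMI-1640 with 10% (v/v) fetal calf serum, 100 µg ml-1 penicillin and 100 µg ml-1 streptomycin at 37 °C in humidified 5% CO2. Compounds were dissolved in DMSO, with final DMSO at 2% (v/v) or lower. MTT staining was used, with three replicate wells per point. IC50 is the concentration giving a 50% drop in optical density versus untreated cells.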

[2] = test system: SK-OV-3; experiment: Cytotoxicity against human ovary adenocarcinoma SKOV3 cells assessed as reduction in optical density by MTT assay; type: functional, cell-based; conditions: SK-OV-3, Female gonad; in short: as §1
[3] = test system: BGC-823; experiment: Cytotoxicity against human gastric carcinoma BGC823 cells assessed as reduction in optical density by MTT assay; type: functional, cell-based; in short: as §1
[4] = test system: 769-P; experiment: Cytotoxicity against human renal carcinoma 769-P cells assessed as reduction in optical density by MTT assay; type: functional, cell-based; in short: as §1
[5] = test system: KB; experiment: Cytotoxicity against human epidermoid carcinoma of the nasopharynx KB cells assessed as reduction in optical density by MTT assay; type: functional, cell-based; in short: as §1
[6] = test system: CT26; experiment: Antitumor activity in mouse CT26 colon cancer cells inoculated mouse assessed as tumor inhibition rate at one fifth of LD50 concentration once a day for consecutive 7 days by ip; type: functional; parameters: scale not given: the % may be the effect or the level left
In short: (§2)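 Each tumour line was first grown in mice for 7 days, then harvested. Viable cells (2 × 10^6 per mouse) were injected s.c. into the armpit. Dosing began 24 h later: i.p., about one fifth of LD50, daily for 7 days, 10 female mice per group. […] Body weight was recorded every 3 days. Tumours were excised and weighed on day 21 to give inhibition rate.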

[7] = test system: Mus musculus; experiment: Neurotoxicity in C57BL/6 mouse at 1 to 500 mg/kg, ip for 14 days; type: toxicity, organism-based; parameters: dose 1-500 mg/kg, route intraperitoneal; conditions: in vivo, 336 h
In short: (§3)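 Healthy C57BL/6 mice (9–12 weeks, 18–22 g) were fasted overnight with free access to water. Each received a single i.p. dose of 1.0–500 mg kg-1 in 0.5% CMC-Na, 10 mice per group (5 male, 5 female). Mice were watched continuously for 2 h, intermittently to 24 h, then occasionally to 14 days for tremor, twitch, jumping and supination. At day 14 they were killed and heart, liver and kidneys were examined macroscopically.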

[8] = test system: Mus musculus; experiment: Toxicity in C57BL/6 mouse assessed as liver damage at 1 to 500 mg/kg, ip for 14 days; type: organism-based; parameters: dose 1-500 mg/kg, route intraperitoneal; conditions: in vivo, 336 h; in short: as §3
[9] = test system: Mus musculus; experiment: Toxicity in C57BL/6 mouse assessed as kidney damage at 1 to 500 mg/kg, ip for 14 days; type: organism-based; parameters: dose 1-500 mg/kg, route intraperitoneal; conditions: in vivo, 336 h; in short: as §3
[10] = Antitumor activity in mouse Lewis lung cancer cells inoculated mouse assessed as tumor inhibition rate at one fifth of LD50 concentration once a day for consecutive 7 days by ip; type: functional, Cancer cell lines; parameters: scale not given: the % may be the effect or the level left; in short: as §2
[11] = test system: Mus musculus; experiment: Toxicity in C57BL/6 mouse assessed as heart damage at 1 to 500 mg/kg, ip for 14 days; type: organism-based; parameters: dose 1-500 mg/kg, route intraperitoneal; conditions: in vivo, 336 h; in short: as §3
[12] = test system: Mus musculus; experiment: Toxicity in C57BL/6 mouse assessed as maximum weight loss at 40 mg/kg, ip; type: organism-based; parameters: dose 40 mg/kg, route intraperitoneal; conditions: in vivo
In short: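 Tumor-bearing mice, 10 females per group, were inoculated s.c. in the armpit with 2 × 10^6 viable tumor cells. Compound was given i.p. once daily for 7 consecutive days, starting 24 h after inoculation. […] Body weight was recorded every 3 days until sacrifice on day 21.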

[13] = Antitumor activity in mouse Sarcoma 180 cells inoculated mouse assessed as tumor inhibition rate at one fifth of LD50 concentration once a day for consecutive 7 days by ip; type: functional; parameters: scale not given: the % may be the effect or the level left; in short: as §2
[14] = test system: H22; experiment: Antitumor activity in mouse H22 liver cancer cells inoculated mouse assessed as tumor inhibition rate at one fifth of LD50 concentration once a day for consecutive 7 days by ip; type: functional; parameters: scale not given: the % may be the effect or the level left; in short: as §2
[15] = test system: B16; experiment: Antitumor activity in mouse B16 melanoma cell lines cells inoculated mouse assessed as tumor inhibition rate at one fifth of LD50 concentration once a day for consecutive 7 days by ip; type: functional; parameters: scale not given: the % may be the effect or the level left; in short: as §2

| SMILES | IC50 [1] [µM] | IC50 [2] [µM] | IC50 [3] [µM] | IC50 [4] [µM] | IC50 [5] [µM] | Activity [6] [%] | Activity [7] | Activity [8] | Activity [9] | Activity [10] [%] | Activity [11] | Activity [12] [%] | Activity [13] [%] | Activity [14] [%] | Activity [15] [%] |
| --- | --- | --- | --- | --- | --- | --- | --- | --- | --- | --- | --- | --- | --- | --- | --- |
| c1cncc(-c2nccc3c4ccccc4n(CCCCn4c5ccccc5c5ccnc(-c6cccnc6)c54)c23)c1 | 85.3 | 36.8 | > 200 | > 200 | > 200 |  |  |  |  |  |  |  |  |  |  |
| CCOC(=O)c1cc2c3ccccc3n(CCCCCn3c4ccccc4c4cc(C(=O)OCC)nc(-c5cccnc5)c43)c2c(-c2cccnc2)n1 | 13 | > 200 | 24.1 | 132 | 15.7 |  |  |  |  |  |  |  |  |  |  |
| CCOC(=O)c1cc2c3ccccc3n(CCCCCCn3c4ccccc4c4cc(C(=O)OCC)nc(-c5cccnc5)c43)c2c(-c2cccnc2)n1 | > 200 | 68.3 | > 200 | > 200 | > 200 |  |  |  |  |  |  |  |  |  |  |
| c1ccc2c(c1)c1ccncc1n2CCCCn1c2ccccc2c2ccncc21 | > 200 | > 200 | 59.7 |  | > 200 | 39.7 | Non-toxic | Non-toxic | Non-toxic | 34.2 | Non-toxic | 14.5 |  |  |  |
| c1ccc2c(c1)c1ccncc1n2CCCCCCCn1c2ccccc2c2ccncc21 | > 200 | > 200 | > 200 | 53 | > 200 |  |  |  |  |  |  |  |  |  |  |
| c1ccc2c(c1)c1ccncc1n2CCCCCCCCn1c2ccccc2c2ccncc21 | > 200 | 33.5 | > 200 | > 200 | > 200 |  |  |  |  |  |  |  |  |  |  |
| Brc1ccc2c(c1)c1ccncc1n2CCCCn1c2ccc(Br)cc2c2ccncc21 | > 200 | 8.9 | > 200 | 3.1 | > 200 |  |  |  |  |  |  |  |  |  |  |
| Brc1cccc2c3ccncc3n(CCCCCCn3c4cnccc4c4cccc(Br)c43)c12 | > 200 | > 200 | > 200 | > 200 | > 200 |  |  |  |  |  |  |  |  |  |  |
| Cc1nccc2c3ccccc3n(CCCn3c4ccccc4c4ccnc(C)c43)c12 | 69.5 | 26.4 | > 200 | 145 | 160 |  |  |  |  |  |  |  |  |  |  |
| Cc1nccc2c3ccccc3n(CCCCn3c4ccccc4c4ccnc(C)c43)c12 | 13.1 | 4.8 | 22.3 | 6.5 | 6.4 | 50.8 | Non-toxic | Non-toxic | Non-toxic | 40.4 | Non-toxic | 21.5 | 56.2 | 42.3 | 29.9 |
| Cc1nccc2c3ccccc3n(CCCCCn3c4ccccc4c4ccnc(C)c43)c12 | > 200 | 18.8 | > 200 | > 200 | > 200 |  |  |  |  |  |  |  |  |  |  |
| Cc1nccc2c3ccccc3n(CCCCCCn3c4ccccc4c4ccnc(C)c43)c12 | 38 | 16.9 | 134 | 149 | 87.9 | 39.6 | Non-toxic | Non-toxic | Non-toxic | 42.1 | Non-toxic | 5.1 |  |  |  |
| Cc1nccc2c3ccccc3n(CCCCCCCn3c4ccccc4c4ccnc(C)c43)c12 | > 200 | 96.8 | > 200 | 51.7 | > 200 |  |  |  |  |  |  |  |  |  |  |
| Cc1nccc2c3ccccc3n(CCCCCCCCn3c4ccccc4c4ccnc(C)c43)c12 | > 200 | > 200 | > 200 | > 200 | > 200 |  |  |  |  |  |  |  |  |  |  |
| Cc1nccc2c3ccccc3n(CCCCCCCCCn3c4ccccc4c4ccnc(C)c43)c12 | 57.2 | 61.9 | > 200 | > 200 | > 200 |  |  |  |  |  |  |  |  |  |  |
| Cc1nccc2c3ccccc3n(CCCCCCCCCCn3c4ccccc4c4ccnc(C)c43)c12 | > 200 | 8.5 | > 200 | 16.2 | > 200 |  |  |  |  |  |  |  |  |  |  |
| CCOC(=O)c1cc2c3ccccc3n(CCCCCCn3c4ccccc4c4cc(C(=O)OCC)nc(C)c43)c2c(C)n1 | > 200 | > 200 | > 200 | > 200 | > 200 |  |  |  |  |  |  |  |  |  |  |
